Assay results published in ChEMBL document CHEMBL2146441, “2,6-Disubstituted imidazo[2,1-b][1,3,4]thiadiazoles: search for anticancer agents” (2012).

Columns and labels:
Type in all cases: functional
786-0 = assay: Cytotoxicity against human 786-0 cells assessed as cell growth at 10^-5 M after 48 hrs by SRB assay; conditions: 786-0, 48 h, read-out: Activity
Outline: (§1)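 NCI-60 screen: lines kept in RPMI 1640 with 5% FBS, seeded at 5000–40,000 cells/well by doubling time, preincubated 24 h at 37 °C in 5% CO2. Time-zero plates TCA-fixed at drug addition. DMSO stocks diluted in medium, 48 h exposure. Fixation in cold TCA (final 10% adherent, 16% suspension), 0.4% SRB stain, solubilised in 10 mM Tris base, A515. Percent growth computed against control and time-zero.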

T47D = assay: Cytotoxicity against human T47D cells assessed as cell growth at 10^-4 M after 48 hrs by SRB assay; conditions: read-out: Activity
UACC-257 [1] = assay: Cytotoxicity against human UACC257 cells assessed as cell growth at 10^-8 M after 48 hrs by SRB assay; conditions: UACC-257, 48 h, read-out: Activity
HL-60 = assay: Cytotoxicity against human HL60 cells assessed as cell growth at 10^-5 M after 48 hrs by SRB assay; conditions: HL-60, 48 h, read-out: Activity
Outline: (§2)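 NCI-60 five-dose screen. Cells were grown in RPMI 1640 with 5% FBS and seeded at 5000–40,000 cells/well according to doubling time. They were pre-incubated 24 h at 37 °C in 5% CO₂, and time-zero (Tz) plates were TCA-fixed at drug addition. Five 10-fold dilutions of DMSO stock were applied for 48 h. Read-out was SRB staining, 515 nm absorbance, with percent growth calculated versus Tz and untreated control.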

HCT-15 = assay: Cytotoxicity against human HCT15 cells assessed as cell growth at 10^-8 M after 48 hrs by SRB assay; conditions: HCT-15, 48 h, read-out: Activity; outline: as §2
SK-MEL-2 = assay: Cytotoxicity against human SK-MEL-2 cells assessed as cell growth at 10^-4 M after 48 hrs by SRB assay; conditions: SK-MEL-2, 48 h, read-out: Activity
ACHN [2] = assay: Cytotoxicity against human ACHN cells assessed as cell growth at 10^-7 M after 48 hrs by SRB assay; conditions: read-out: Activity; outline: as §1
SNB-75 = assay: Cytotoxicity against human SNB75 cells assessed as cell growth at 10^-5 M after 48 hrs by SRB assay; conditions: SNB-75, 48 h, read-out: Activity
OVCAR-8 = assay: Cytotoxicity against human OVCAR8 cells assessed as cell growth at 10^-6 M after 48 hrs by SRB assay; conditions: OVCAR-8, 48 h, read-out: Activity
OVCAR-3 = assay: Cytotoxicity against human OVCAR3 cells assessed as cell growth at 10^-7 M after 48 hrs by SRB assay; conditions: OVCAR-3, 48 h, read-out: Activity
HOP-62 = assay: Cytotoxicity against human HOP62 cells assessed as cell growth at 10^-6 M after 48 hrs by SRB assay; conditions: HOP-62, 48 h, read-out: Activity; outline: as §2
LOX IMVI = assay: Growth inhibition of human LOXIMVI cells after 48 hrs by SRB assay
Outline: (§3)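 Adherent NCI-60 lines grown in RPMI 1640 with 5% FBS, seeded at 5000–40,000 cells/well, and preincubated 24 h at 37 °C, 5% CO2. Compound, stocked in DMSO, given either once at 10^-5 M or at five 10-fold dilutions for 48 h. Cells fixed with cold TCA (final 10%), stained with 0.4% SRB, and read at 515 nm. GI50 taken as 50% reduction in net protein increase versus time-zero and control plates.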

NCI-H522 = assay: Cytotoxicity against human NCI-H522 cells assessed as cell growth at 10^-6 M after 48 hrs by SRB assay; conditions: NCI-H522, 48 h, read-out: Activity
NCI-H322M = assay: Cytotoxicity against human NCI-H322M cells assessed as cell growth at 10^-6 M after 48 hrs by SRB assay; conditions: read-out: Activity
SNB-19 = assay: Cytotoxicity against human SNB19 cells assessed as cell growth at 10^-4 M after 48 hrs by SRB assay; conditions: SNB-19, 48 h, read-out: Activity
EKVX = assay: Cytotoxicity against human EKVX cells assessed as cell growth at 10^-7 M after 48 hrs by SRB assay; conditions: read-out: Activity; outline: as §1
HCT-116 [3] = assay: Cytotoxicity against human HCT116 cells assessed as cell growth at 10^-4 M after 48 hrs by SRB assay; conditions: HCT-116, 48 h, read-out: Activity; outline: as §2
SK-MEL-28 = assay: Growth inhibition of human SK-MEL-28 cells after 48 hrs by SRB assay; conditions: SK-MEL-28, 48 h; for CC50: read-out: LC50 (the source's name); outline: as §3
UACC-62 [4] = assay: Cytotoxicity against human UACC62 cells assessed as cell growth at 10^-7 M after 48 hrs by SRB assay; conditions: UACC-62, 48 h, read-out: Activity
OVCAR-4 = assay: Cytotoxicity against human OVCAR4 cells assessed as cell growth at 10^-6 M after 48 hrs by SRB assay; conditions: OVCAR-4, 48 h, read-out: Activity
NCI-H226 = assay: Cytotoxicity against human NCI-H226 cells assessed as cell growth at 10^-5 M after 48 hrs by SRB assay; conditions: NCI-H226, 48 h, read-out: Activity
ACHN [5] = assay: Cytotoxicity against human ACHN cells assessed as cell growth at 10^-4 M after 48 hrs by SRB assay; conditions: read-out: Activity; outline: as §1
DU-145 = assay: Cytotoxicity against human DU145 cells assessed as cell growth at 10^-4 M after 48 hrs by SRB assay; conditions: DU-145, 48 h, read-out: Activity; outline: as §1
[6] = Cytotoxicity against human Hs 578T cells assessed as cell growth at 10^-6 M after 48 hrs by SRB assay; conditions: read-out: Activity; outline: as §2
MCF7 = assay: Cytotoxicity against human MCF7 cells assessed as cell growth at 10^-8 M after 48 hrs by SRB assay; conditions: MCF7, 48 h, read-out: Activity
CCRF-CEM = assay: Cytotoxicity against human CCRF-CEM cells assessed as cell growth at 10^-8 M after 48 hrs by SRB assay; conditions: read-out: Activity; outline: as §1
SF-295 = assay: Cytotoxicity against human SF295 cells assessed as cell growth at 10^-6 M after 48 hrs by SRB assay; conditions: SF-295, 48 h, read-out: Activity
UACC-257 [7] = assay: Growth inhibition of human UACC257 cells after 48 hrs by SRB assay; conditions: UACC-257, 48 h; for CC50: read-out: LC50 (the source's name); outline: as §3
SW-620 = assay: Cytotoxicity against human SW620 cells assessed as cell growth at 10^-7 M after 48 hrs by SRB assay; conditions: SW-620, 48 h, read-out: Activity
HCT-116 [8] = assay: Growth inhibition of human HCT116 cells after 48 hrs by SRB assay; conditions: HCT-116, 48 h; outline: as §3
UACC-62 [9] = assay: Cytotoxicity against human UACC62 cells assessed as cell growth at 10^-4 M after 48 hrs by SRB assay; conditions: UACC-62, 48 h, read-out: Activity

Compound | growth at 10 µM (786-0) [%] | growth at 100 µM (T47D) [%] | growth at 0.01 µM (UACC-257 [1]) [%] | growth at 10 µM (HL-60) [%] | growth at 0.01 µM (HCT-15) [%] | growth at 100 µM (SK-MEL-2) [%] | growth at 0.1 µM (ACHN [2]) [%] | growth at 10 µM (SNB-75) [%] | growth at 1 µM (OVCAR-8) [%] | growth at 0.1 µM (OVCAR-3) [%] | growth at 1 µM (HOP-62) [%] | GI50 (LOX IMVI) [µM] | LC50 (lethal concentration, 50% net cell kill) (LOX IMVI) [µM] | TGI (LOX IMVI) [µM] | growth at 1 µM (NCI-H522) [%] | growth at 1 µM (NCI-H322M) [%] | growth at 100 µM (SNB-19) [%] | growth at 0.1 µM (EKVX) [%] | growth at 100 µM (HCT-116 [3]) [%] | GI50 (SK-MEL-28) [µM] | also measured
COc1ccc(-c2nn3cc(-c4ccc(O)cc4O)nc3s2)cc1 | -78 | -20 | 92 | 33 | 96 | -48 | 101 | -66 | 81 | 98 | 81 | 2.58 | > 100 | 31.4 | 69 | 77 | 1 | 92 | -55 | 2.14 | TGI (SK-MEL-28): 12.4 µM; CC50 (SK-MEL-28): > 100 µM; growth at 0.1 µM (UACC-62 [4]): 95%; growth at 1 µM (OVCAR-4): 68%; growth at 10 µM (NCI-H226): -11%; growth at 100 µM (ACHN [5]): 6%; growth at 100 µM (DU-145): 2%; growth at 1 µM [6]: 71%; growth at 0.01 µM (MCF7): 92%; growth at 0.01 µM (CCRF-CEM): 98%; growth at 1 µM (SF-295): 74%; GI50 (UACC-257 [7]): 4.98 µM; TGI (UACC-257 [7]): 76.4 µM; CC50 (UACC-257 [7]): > 100 µM; growth at 0.1 µM (SW-620): 96%; GI50 (HCT-116 [8]): 1.76 µM; LC50 (50% lethal concentration) (HCT-116 [8]): 8.25 µM; TGI (HCT-116 [8]): 3.81 µM; growth at 100 µM (UACC-62 [9]): -72%
COc1ccc(-c2nn3cc(-c4cccc(N)c4)nc3s2)cc1 | 23 | -14 | 100 | 19 | 98 | 38 | 105 | -24 | 94 | 98 | 84 | 3.38 | > 100 | 29.5 | 60 | 86 | 7 | 72 | -91 | 3.76 | TGI (SK-MEL-28): 26 µM; CC50 (SK-MEL-28): > 100 µM; growth at 0.1 µM (UACC-62 [4]): 90%; growth at 1 µM (OVCAR-4): 60%; growth at 10 µM (NCI-H226): 16%; growth at 100 µM (ACHN [5]): -53%; growth at 100 µM (DU-145): -41%; growth at 1 µM [6]: 76%; growth at 0.01 µM (MCF7): 86%; growth at 0.01 µM (CCRF-CEM): 96%; growth at 1 µM (SF-295): 72%; GI50 (UACC-257 [7]): 17.3 µM; TGI (UACC-257 [7]): > 100 µM; CC50 (UACC-257 [7]): > 100 µM; growth at 0.1 µM (SW-620): 95%; GI50 (HCT-116 [8]): 3.51 µM; LC50 (50% lethal concentration) (HCT-116 [8]): 41.4 µM; TGI (HCT-116 [8]): 14.2 µM; growth at 100 µM (UACC-62 [9]): -41%
